According to ChEMBL document CHEMBL3797056, “An evaluation of Minor Groove Binders as anti-Trypanosoma brucei brucei therapeutics” (Eur J Med Chem, 2016):
Activity calls are given as the source filed them. The rule behind the calls is not given here.

Tests used:
[1] = system: Trypanosoma brucei brucei; experiment: Antitrypanosomal activity against Trypanosoma brucei brucei Lister 427 bloodstream forms incubated for 48 hrs by alamar blue assay; format: functional, organism-based; details: Lister 427, 48 h
[2] = Selectivity index, ratio of IC50 for HEK293 cells to IC50 for Trypanosoma brucei brucei Lister 427 bloodstream forms; format: toxicity, cell-based; details: human, read-out: Ratio IC50
HEK293 = experiment: Cytotoxicity against HEK293 cells assessed as growth inhibition after 72 hrs by alamar blue viability assay; format: cell-based; details: Homo sapiens, HEK293, 72 h
Outline: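 HEK 293 cells kept in DMEM + 10% FBS at 37 °C, 5% CO2, harvested at 80% confluence, 2000 cells/well, equilibrated overnight. Serial compound dilutions for 72 h; puromycin positive control, 0.4% DMSO negative. […] Two experiments, duplicate points.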

[3] = system: Trypanosoma brucei brucei; experiment: Binding affinity to kinetoplast DNA in Trypanosoma brucei brucei Lister 427 bloodstream forms at 50 uM after 2 hrs by FITC/DsRed staining based fluorescence microscopic analysis
Outline: (§1)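 Parasites at 1 × 10^7 cells/mL exposed to 50 μM compound for 2 h at 37 °C, humidified 5% CO2. Washed in PBS, mixed 1:1 with 2% w/v low-melting agarose and spread under a coverslip for fluorescence microscopy.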

[4] = Drug uptake in Trypanosoma brucei brucei Lister 427 bloodstream forms nucleus at 50 uM after 2 hrs by FITC/DsRed staining based fluorescence microscopic analysis; format: ADME; outline: as §1

Row | SMILES | selectivity ratio [2] | IC50 (HEK293) [µM] | also measured
1 | COc1cccc(C(=N)Nc2cc(C(=O)Nc3cc(C(=O)Nc4nc(C(=O)NCCN5CCOCC5)c(C(C)C)s4)n(C)c3)n(C)c2)c1 | – | – | IC50 [1]: > 75 µM
2 | Cn1cc(NC(=O)c2cc(NC(=O)c3ccc(/C=C/c4ccc5nonc5c4)cc3)cn2C)cc1C(=O)NCCN1CCOCC1 | > 1050 | > 20 | –
3 | CN(C)c1ccc(/C=C/c2ccc(C(=O)Nc3cc(C(=O)Nc4cc(C(=O)NCCN5CCOCC5)n(C)c4)n(C)c3)cn2)cc1 | – | – | Activity [3]: Active; Drug uptake [4]: Active
4 | Cn1cc(NC(=O)c2cc(NC(=O)c3cc(NC(=O)c4cc5ccccc5cn4)cn3C)cn2C)cc1C(=O)NCCCN1CCOCC1 | > 2940 | > 20 | –
5 | Cn1cc(NC(=O)c2cc(NC(=O)c3ccc(/C=C/c4ccc5nsnc5c4)cc3)cn2C)cc1C(=O)NCCN1CCOCC1 | > 2740 | > 20 | –
6 | Cn1cc(NC(=O)c2cc(NC(=O)c3cc(NC=O)cn3C)cn2C)cc1C(=O)NCCN1CCOCC1 | – | – | IC50 [1]: 48 µM
7 | CC(C)CCc1sc(NC(=O)c2cc(NC(=O)c3cc(/C=C/c4ccc([N+](=O)[O-])cc4)cn3C)cn2C)nc1C(=O)NCCN1CCOCC1 | > 1850 | – | –
8 | CC(C)CCc1sc(NC(=O)c2cc(NC(=O)c3ccc(/C=C/c4ccc5ccccc5c4)cc3)cn2C)nc1C(=O)NCCN1CCOCC1 | > 500 | > 20 | –
